# Screening results deposited in PubChem by Sanford-Burnham Center for Chemical Genomics.
# Sampled rows, rich in hits. Any-hit rate of the full collection: about 2.5%.
# SENP1 FRET inh – SENP1 (human) catalytic domain inhibition; inhibition, % at 10 µM; recombinant SENP1 catalytic domain, CyPet-SUMO1-YPet FRET cleavage; Q9P0U3; 360,000 compounds, 0.21% hits;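 active = inhibition at least 30% at 10 µM, raw YFP signal under a set limit, fluorescence ratio 0.5 to 1.5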;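 also: 0% = enzyme with DMSO and 100% = no enzyme wells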
#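 Assay system – human recombinant His6-tagged SENP1 catalytic domain enzyme · Input – SENP1 enzyme, 20 pM final · Buffer or medium – Tris pH 8 buffer plus EDTA, NaCl, BME, BSA, NP40, catalase · Schedule – 50 min reaction at room temperature · Technique – FRET read of cyan and yellow fluorescence · Control set – no-enzyme wells low, DMSO-plus-enzyme wells high control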
# SENP7 inh – inhibitors of human SENP7 protease; inhibition, % at 5 µM; recombinant SENP7, Z-RLRGG-aminoluciferin luminescence, 40 min; 330,000 compounds, 1.5% hits; Q9BQF6;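 active = inhibition above about 50% at the single test dose, limit read from the data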;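 also: plate controls were DMSO with enzyme for no effect and no enzyme buffer wells for full effect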
# Target sequence (Q9BQF6 706-1050 limits assumed): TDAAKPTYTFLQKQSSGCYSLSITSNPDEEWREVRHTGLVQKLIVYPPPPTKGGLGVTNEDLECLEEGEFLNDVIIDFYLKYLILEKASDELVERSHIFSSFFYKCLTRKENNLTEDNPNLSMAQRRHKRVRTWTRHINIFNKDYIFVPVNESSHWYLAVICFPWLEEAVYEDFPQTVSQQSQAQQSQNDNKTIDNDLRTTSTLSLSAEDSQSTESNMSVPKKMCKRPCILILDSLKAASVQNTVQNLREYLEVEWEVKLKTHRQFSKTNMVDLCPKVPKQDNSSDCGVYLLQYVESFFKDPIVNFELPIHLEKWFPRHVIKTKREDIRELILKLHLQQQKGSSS
# SENP8 block-1 – blocks the human protease SENP8; Q96LD8; purified SENP8, Z-RLRGG-aminoluciferin cleavage, luminescence; inhibition, % at 10 µM; 330,000 compounds, 1.2% hits; AID 2540; in the data active = inhibition above about 50%
# Target sequence (Q96LD8 whole entry, looked up): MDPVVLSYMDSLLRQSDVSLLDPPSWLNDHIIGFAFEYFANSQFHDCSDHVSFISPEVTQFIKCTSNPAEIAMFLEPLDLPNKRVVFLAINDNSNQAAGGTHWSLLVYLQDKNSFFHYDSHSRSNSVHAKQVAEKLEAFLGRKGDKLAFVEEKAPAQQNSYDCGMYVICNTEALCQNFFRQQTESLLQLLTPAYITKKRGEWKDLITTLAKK
# SENP8 block-2 – blocks human SENP8 cleavage of Nedd8 substrate; inhibition, % at 20 µM; 360,000 compounds, 0.64% hits; AID 602440; Q96LD8; recombinant SENP8, Nedd8 substrate fluorescence; in the data active = inhibition mostly above about 40%, no sharp cut-off; inactive = mostly below about 27%
# SENP6 block – blocks the human protease SENP6; AID 2599; 330,000 compounds, 1.8% hits; inhibition, % at 10 µM; Recombinant SENP6 catalytic domain, aminoluciferin luminescence; Q9GZR1;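 active = inhibition above about 50% at the single tested dose, limit read from the data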;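 also: plate controls were DMSO wells with enzyme for no effect and DMSO wells lacking enzyme for full effect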
# SENP8 confirm – confirmation of human SENP8 protease inhibitors; Recombinant SENP8, Z-RLRGG-aminoluciferin luminescence, 60 min; inhibition, % at 12.5 µM; 6,200 compounds, 40% hits; shares compounds with SENP7 inh;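 active = mean inhibition across replicates above about 50%, limit read from the data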
# SENP6 conf – confirmation of human SENP6 protease inhibitors; shares compounds with SENP7 inh; recombinant SENP6, Z-RLRGG-aminoluciferin luminescence; inhibition, % at 12.5 µM; 6,200 compounds, 58% hits
# SENP7 conf – confirmation of human SENP7 protease inhibitors | shares compounds with SENP7 inh | recombinant SENP7, Z-RLRGG-aminoluciferin luminescence, 40 min | inhibition, % at 12.5 µM | 6,200 compounds, 69% hits
# Casp3 select – selectivity test for SENP inhibitors: human caspase-3 inhibition; shares compounds with SENP7 inh; purified caspase-3, Z-DEVD-aminoluciferin luminescence, 60 min; inhibition, % at 12.5 µM; 6,200 compounds, 60% hits;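 active = mean inhibition above about 50%, limit read from the data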;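 also: plate controls were enzyme with DMSO for no effect and wells without caspase-3 for full effect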
# Luc interf – luminescence interference (SENP counter-screen). 6,200 compounds, 39% hits. inhibition, % at 12.5 µM. Pre-incubated SENP8/Z-RLRGG-aminoluciferin, luciferase luminescence interference. shares compounds with SENP7 inh;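 active = mean inhibition above about 50% when retested at one dose, limit read from the data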;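 also: plate controls were DMSO wells with completed reaction for no effect and substrate without enzyme for full effect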
# Starred values were filed as active, the others as inactive; i = inactive; nt = not tested or not shown.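 The calls were made as follows, unless noted: active = mean inhibition above about 50% in the one-dose retest (limit read from the data); inactive = the rest.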
SMILES,SENP1 FRET inh,SENP7 inh,SENP8 block-1,SENP8 block-2,SENP6 block,SENP8 confirm,SENP6 conf,SENP7 conf,Casp3 select,Luc interf
CCOc1ccc(Br)cc1C(=O)N/N=C/c1c[nH]c2ccccc12,-2,-5,1,-96,58*,-6,-5,-10,-7,-5
O=C(O)c1ccc(-c2nc3scc(-c4ccccc4)c3c(=O)[nH]2)cc1,11,25,32,-405,61*,38,30,62*,23,18
Cc1ncsc1C(=O)Nc1nc2c(s1)CCCC2,1,99*,92*,-41,96*,52*,98*,103*,98*,53*
CC(C)(C)NC(=O)C(c1ccc(C(F)(F)F)cc1)n1c(=O)c(-c2cc3ccccc3[nH]2)nc2ccccc21 (stereo not given),-19,nt,nt,-398,nt,nt,nt,nt,nt,nt
O=C1NC[C@H](CCCCN2CCN(CCC3CCCCC3)C(=O)C2=O)N(CC2CCCCC2)C1=O,0,nt,nt,13,nt,nt,nt,nt,nt,nt
C1CCN(CCC2CCCCN2)CC1 (stereo not given),-7,nt,nt,-4,nt,nt,nt,nt,nt,nt
O=C(O)COc1ccc(NC(=O)c2ccc3c(c2)C(=O)N(C2CCCCC2)C3=O)cc1,3,nt,nt,16,nt,nt,nt,nt,nt,nt
O=C(NC(=O)c1ccccc1)Nc1ccccc1,2,93*,77*,6,83*,5,27,50*,46,19
CN(C)CCCN(C(=O)COc1ccccc1)c1nc2ccc(F)cc2s1,-2,9,3,29,-6,nt,nt,nt,nt,nt
COc1ccc(/C=C2\SC(=S)N(CCC(=O)Nc3cccc(C(=O)O)c3)C2=O)cc1,-23,6,53*,25,62*,35,33,21,21,15
O=c1cc(-c2ccccc2)oc2ccc(Br)cc12,0,73*,45,15,42,8,9,14,22,6
O=c1cc(-c2ccc3c(c2)OCCO3)oc2ccc(Cl)cc12,-9,91*,16,-398,36,23,26,43,41,11
COc1ccccc1N(CC(=O)Nc1cc(S(=O)(=O)N(C)C)ccc1C)S(=O)(=O)c1cccs1,2,3,-12,11,-6,nt,nt,nt,nt,nt
OC(c1ccccc1)(c1nc(-c2cc3ccccc3o2)cs1)C(F)(F)F (stereo not given),3,nt,nt,2,nt,nt,nt,nt,nt,nt
Cc1ccc(/C=C2/N=C(c3ccccc3)NNC2=O)cc1,1,-3,-2,35,-8,nt,nt,nt,nt,nt
O=C(O)c1cccc(N/N=C/c2cc(Br)cc(Br)c2O)c1,-83,2,74*,-3,77*,39,90*,95*,5,77*
O=C1CC(N2CCN(Cc3ccc4c(c3)OCO4)CC2)C(=O)N1c1ccccc1 (stereo not given),2,62*,5,18,-2,6,8,-8,-3,0
C/C(=N/NC(=O)c1ccccc1O)c1ccc(N2C(=O)C3CCCCC3C2=O)cc1 (stereo not given),-2,22,-6,-56,62*,-3,-2,-8,-3,-4
COC(=O)c1ccc(CNC(=O)COC(=O)/C=C/c2cccc(OC)c2)cc1,1,nt,nt,-436,nt,nt,nt,nt,nt,nt
O=c1c2ccccc2nc(SCc2ccncc2)n1CC1CCCO1 (stereo not given),-1,-9,-2,21,-29,nt,nt,nt,nt,nt
C[C@H](CO)N1C[C@H](C)[C@H](CN(C)C(=O)OCc2ccccc2)OCc2cnnn2CCCC1=O,0,nt,nt,11,nt,nt,nt,nt,nt,nt
CN(CCOc1ccccc1)C(=O)c1ccc(Cl)c(S(=O)(=O)N2CCCCC2)c1,2,-8,-1,-44,-15,nt,nt,nt,nt,nt
Cc1nc(NC(=O)c2ccccc2O)sc1C,1,54*,34,-170,49,-21,39,38,7,-4
COc1cccc2c1C(=O)O/C2=C/c1ccc2c(c1)OCO2,7,98*,88*,i,19,22,19,22,74*,-11
COc1ccc2oc(C(=O)N3CCc4ccccc43)c(C)c2c1,-8,100*,96*,3,96*,72*,88*,96*,85*,17
SMILES,SENP1 FRET inh,SENP7 inh,SENP8 block-1,SENP8 block-2,SENP6 block,SENP8 confirm,SENP6 conf,SENP7 conf,Casp3 select,Luc interf
COc1ccc(S(=O)(=O)Nc2cccc(S(=O)(=O)N(C)C)c2)cc1[N+](=O)[O-],2,nt,nt,12,nt,nt,nt,nt,nt,nt
O=C(C1CCCCC1)N1C[C@@H](O)[C@H](n2cc(C3CC3)nn2)C[C@@H]1c1ccccc1,-1,nt,nt,9,nt,nt,nt,nt,nt,nt
COc1ccc(S(=O)(=O)N2CCOCC2)cc1C(=O)NC1CCCCCC1,2,-7,-8,18,-7,nt,nt,nt,nt,nt
N=c1oc2ccccc2cc1C(=O)Nc1ccccc1,-3,93*,89*,18,86*,-5,56*,78*,47,6
CN(C)c1ccc(-c2nc3cc(N)ccc3o2)cc1,-42,95*,91*,-449,93*,85*,94*,100*,91*,79*
O=C(N/N=C/c1cccs1)c1[nH]ncc1Br,-1,76*,50,9,76*,61*,58*,86*,90*,68*
CCCCN1C(=O)C(=O)N(CC(=O)c2cc(C)n(-c3cc(C)on3)c2C)C1=O,-1,-3,-6,0,-8,nt,nt,nt,nt,nt
Nc1ccc(-c2nnc(-c3ccc(N)cc3)o2)cc1,-19,7,-11,-302,1,nt,nt,nt,nt,nt
COc1ccc(S(=O)(=O)Nc2cc3c4c(c2)CC(=O)N4CCC3)cc1OC,-3,nt,nt,1,nt,nt,nt,nt,nt,nt
CCCCCC(=O)N1C[C@@H](n2cc(C3CC3)nn2)[C@H](O)C[C@@H]1c1ccc(OC)cc1,-1,nt,nt,-8,nt,nt,nt,nt,nt,nt
Cc1ccc(S(=O)(=O)N2CCC(C(=O)NCCc3ccccn3)CC2)cc1,0,-6,-9,-4,-12,nt,nt,nt,nt,nt
Brc1c(-c2ccccc2)nc2n1Cc1ccccc1-2,0,47,51*,18,75*,6,65*,72*,42,16
CCc1ccc(N(CC(=O)NC(C)C)C(=O)CCC(=O)Nc2nccs2)cc1,14,-7,-10,15,14,nt,nt,nt,nt,nt
CCOc1cc(C(=O)Nc2cc(C)on2)cc(OCC)c1OCC,-1,-7,-2,10,-2,nt,nt,nt,nt,nt
COc1ccc(-c2cc3nc(C)n(N)c(=O)c3s2)cc1,-2,100*,97*,-432,99*,99*,100*,103*,98*,99*
COc1ccc(NC(=O)CN2CCN(CC(=O)Nc3ccc(OC)cc3)CC2)cc1,0,11,4,0,32,nt,nt,nt,nt,nt
Cc1ccc2nc(NC(=O)c3ccccc3F)sc2c1,0,91*,81*,-34,86*,22,76*,50*,64*,7
